Values belong to the compound of their own block, whether it stands above or below them.
Assays:
[1] = target: T1, Acyl-CoA:cholesterol acyltransferase (Oryctolagus cuniculus, UniProt Q95214); test: In vitro inhibitory activity against Acyl coenzyme A:cholesterol acyltransferase
T1 sequence (Q95214 whole entry): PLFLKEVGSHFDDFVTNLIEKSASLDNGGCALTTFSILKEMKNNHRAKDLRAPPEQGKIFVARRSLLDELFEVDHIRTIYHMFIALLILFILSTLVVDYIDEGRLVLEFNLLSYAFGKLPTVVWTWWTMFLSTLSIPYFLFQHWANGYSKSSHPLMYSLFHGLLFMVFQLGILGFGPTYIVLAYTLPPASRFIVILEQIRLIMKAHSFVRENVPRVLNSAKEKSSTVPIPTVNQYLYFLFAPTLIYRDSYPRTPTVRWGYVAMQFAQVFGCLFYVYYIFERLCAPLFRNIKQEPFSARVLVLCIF
In short: (§1)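 Cellular assay: Fu5AH cells cultured with [³H]cholesterol-labeled hyperlipemic plasma lipoproteins; inhibition of [³H]cholesteryl ester synthesis and accumulation measured; IC50 given in μg/mL.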

[2] = target: T1, Acyl-CoA:cholesterol acyltransferase; test: In vitro inhibitory activity against Acyl coenzyme A:cholesterol acyltransferase; a = inactive; in short: as §1
[3] = system: Oryctolagus cuniculus; test: Tested in vivo for plasma cholesterol levels in Netherland Dwarf rabbit; assay type: functional, organism-based
In short: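 Netherland Dwarf rabbits fed cholesterol-containing atherogenic diet, with test agent at 50 mg/kg; plasma total cholesterol in mg/dL measured, alongside aortic lesion surface involvement; means ±SEM of 8 animals per group.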

[4] = system: Sterol O-acyltransferase 1 (Rattus norvegicus); test: Reduction of ACAT activity after treatment was measured in rat liver
[5] = system: Rattus norvegicus; test: Tested for plasma cholesterol levels against rat after 6.0 hours of oral administration.; assay type: functional, organism-based
In short: (§2)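 Male Sprague-Dawley rats (4 per group) intubated orally with 0.6 mL suspension of 1 μCi [4-14C]cholesterol (53 Ci/Mol), corn oil, ethanol, DMSO and 1 mg cholesterol, with or without test agent at 30 mg/kg. Two rats per group bled by cardiac puncture at 2.5 and 6 h; plasma [14C]cholesterol measured as dpm/mL; mean of two animals.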

[6] = system: Rattus norvegicus; test: Tested for plasma cholesterol levels against rat after 2.5 hours of oral administration.; assay type: functional, organism-based; in short: as §2
[7] = target: T2, Acyl-CoA:cholesterol acyltransferase (Oryctolagus cuniculus) (UniProt Q95214); test: Reduction of ACAT activity after treatment was measured in rabbit aorta; assay type: functional, tissue-based
T2 sequence (whole entry): T1 sequence (Q95214 whole entry)
In short: (§3)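 Rabbits given 10-day cholesterol feeding to raise arterial ACAT, then dosed orally at 50 mg kg⁻¹ day⁻¹ for 6 days; aortas excised, incubated in vitro with [1-14C]oleate for 3 h; ACAT activity as cholesteryl [14C]oleate formed, dpm/100 mg wet weight aorta; means of 2 animals per group.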

[8] = target: T2, Acyl-CoA:cholesterol acyltransferase (Oryctolagus cuniculus); test: Arterial Acyl coenzyme A:cholesterol acyltransferase activity was measured in vitro in rabbit aorta after administration of 50 mg/Kg; assay type: functional, organism-based; in short: as §3
[9] = system: Oryctolagus cuniculus; test: Tested in vivo for atheromatous lesion development in Netherland Dwarf rabbit; assay type: functional
In short: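 Netherland Dwarf rabbits on cholesterol-containing atherogenic diet, dosed at 50 mg/kg; aortic lesion formation scored as % surface involvement, with plasma total cholesterol (mg/dL); means (±SEM) of 8 animals per group.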

[10] = target: T3, Sterol O-acyltransferase 1 (Rattus norvegicus) (UniProt O70536); test: ACAT inhibitory activity was measured in rat liver after administration of 30 mg/Kg; assay type: functional, organism-based
T3 sequence (whole entry): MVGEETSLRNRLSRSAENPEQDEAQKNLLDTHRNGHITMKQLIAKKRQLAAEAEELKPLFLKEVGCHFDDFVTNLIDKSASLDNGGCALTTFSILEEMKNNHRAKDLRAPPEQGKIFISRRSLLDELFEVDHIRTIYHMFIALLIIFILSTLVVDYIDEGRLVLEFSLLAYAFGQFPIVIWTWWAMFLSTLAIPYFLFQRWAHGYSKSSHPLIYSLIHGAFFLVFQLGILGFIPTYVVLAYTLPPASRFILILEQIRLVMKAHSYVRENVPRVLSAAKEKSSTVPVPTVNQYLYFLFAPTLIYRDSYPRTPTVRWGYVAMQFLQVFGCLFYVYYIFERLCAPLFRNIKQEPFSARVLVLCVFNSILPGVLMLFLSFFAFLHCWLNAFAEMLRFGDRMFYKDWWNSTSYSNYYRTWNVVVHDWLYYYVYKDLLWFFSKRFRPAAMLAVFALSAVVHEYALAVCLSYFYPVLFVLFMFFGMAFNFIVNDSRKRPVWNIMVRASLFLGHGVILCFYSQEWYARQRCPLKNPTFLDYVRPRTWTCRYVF
In short: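 Male Sprague-Dawley rats (435-460 g) fed Purina chow with compound in diet (calculated 30 mg kg⁻¹ day⁻¹) for 8 days; liver minces incubated in vitro with [1-14C]oleate for 90 min; ACAT activity read as cholesteryl [14C]oleate formed, dpm/100 mg wet weight; means of 2 animals per group.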

[11] = target: T2, Acyl-CoA:cholesterol acyltransferase (Oryctolagus cuniculus); test: In vitro inhibitory activity against Acyl coenzyme A:cholesterol acyltransferase at a concentration of 5 ug/mL

SMILES: COc1c2occ(F)c2c(OC)c2c(=O)cc(CN3CCC(CCC4CCN(Cc5cc(=O)c6c(OC)c7c(F)coc7c(OC)c6o5)CC4)CC3)oc12
IC50 [1]: < 13.4 µM

SMILES: COc1c2occc2c(OC)c2c(=O)cc(CN3CCC(CCC4CCN(Cc5cc(=O)c6c(OC)c7ccoc7c(OC)c6o5)CC4)CC3)oc12
Plasma total cholesterol [3]: 271 mg/dL
Reduction [4]: 62%
Plasma [14C] cholesterol [5]: 3880 dpm/mL
Plasma [14C] cholesterol [6]: 818 dpm/mL
Reduction [7]: 42%
IC50 [1]: 1.12 µM
ACAT activity (dpm/100 mg wet wt) [8]: 305
Surface involvement [9]: <10%
ACAT activity (dpm/100 mg wet wt) [10]: 535

SMILES: COc1c2occc2c(OC)c2c(=O)cc(CN3CCN(CCN4CCN(Cc5cc(=O)c6c(OC)c7ccoc7c(OC)c6o5)CC4)CC3)oc12
inhibition [11]: 5%

SMILES: COc1c2occc2c(OC)c2c(=O)cc(CN3CCN(CC(O)CN4CCN(Cc5cc(=O)c6c(OC)c7ccoc7c(OC)c6o5)CC4)CC3)oc12
inhibition [11]: 7%

SMILES: COc1c2c(c(OC)c3c(=O)cc(CN4CCC(CCC5CCN(Cc6cc(=O)c7c(OC)c8c(c(OC)c7o6)OCC8)CC5)CC4)oc13)CCO2
IC50 [1]: 4.19 µM

Continued, values first:

IC50 [2]: Not Active
SMILES: COc1c2occc2c(O)c2c(=O)cc(CN3CCC(CCC4CCN(Cc5cc(=O)c6c(O)c7ccoc7c(OC)c6o5)CC4)CC3)oc12

inhibition [11]: 0%
SMILES: COc1c2occc2c(OC)c2c(=O)cc(CN3CCC(C4CCN(Cc5cc(=O)c6c(OC)c7ccoc7c(OC)c6o5)CC4)CC3)oc12

IC50 [1]: 5.78 µM
SMILES: COc1c2occc2c(OC)c2c(=O)cc(CN3CCC(CCCC4CCN(Cc5cc(=O)c6c(OC)c7ccoc7c(OC)c6o5)CC4)CC3)oc12
